Results from ChEMBL document CHEMBL5329156, “Discovery and development of novel substituted monohydrazides as potent antifungal agents” (RSC Med Chem, 2023).
Values after ≈ are worked out from the molar mass of the structure shown. Active and inactive are the calls of the source. The calls are words filed in the database; no cut-off is given here.

What was measured:
[1] = test system: Aspergillus nidulans; test: Antifungal activity against Aspergillus nidulans ATCC 38163 assessed as fungal growth inhibition by double dilution method; assay type: functional
[2] = test system: Cryptococcus neoformans; test: Antifungal activity against Cryptococcus neoformans ATCC MYA-895 assessed as fungal growth inhibition by double dilution method; assay type: functional
Procedure, shortened: (§1)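 Broth microdilution after CLSI M27-A3/M38-A2 with minor changes. Single colony grown overnight in YPD at 35 °C, 200 rpm. Compound final range 0.06-31.3 µg/mL; incubated 48 h at 35 °C.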

[3] = test system: Aspergillus terreus; test: Antifungal activity against Aspergillus terreus ATCC MYA-3633 assessed as fungal growth inhibition by double dilution method; assay type: functional
[4] = test system: [Candida] auris; test: Antifungal activity against Candida auris AR Bank # 0384 assessed as fungal growth inhibition by double dilution method; assay type: functional; settings: Candidozyma auris; procedure, shortened: as §1
[5] = test system: HEK293; test: Cytotoxicity against human HEK-293 cells assessed as reduction in cell viability at 31.3 microg/ml; assay type: toxicity, cell-based; settings: dose 31.3 µg/ml
Procedure, shortened: (§2)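 Cells in DMEM with 10% FBS and 1% Pen/Strep, seeded at 10,000 cells/well and held overnight at 37 °C, 5% CO2. Compounds added at final 31.3-0.12 µg/mL (0.05% DMSO vehicle) for 24 h. Resazurin then added for 6 h; fluorescence read at ex 560/em 590. Triton X-100 1% as positive control; values normalized to vehicle. Run in quadruplicate.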

[6] = test system: Candida albicans; test: Antifungal activity against Candida albicans ATCC 64124 assessed as fungal growth inhibition by double dilution method; assay type: functional
Procedure, shortened: (§3)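 Broth microdilution after CLSI M27-A3/M38-A2 with minor modifications. A single colony was grown overnight in YPD at 35 °C with shaking at 200 rpm. Cells were mixed 1:1 with compound (final 0.06-31.3 µg/mL, from DMSO stocks) and incubated 48 h at 35 °C.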

[7] = test system: Pichia kudriavzevii; test: Antifungal activity against Pichia kudriavzevii ATCC 6258 assessed as fungal growth inhibition by double dilution method; assay type: functional; procedure, shortened: as §1
[8] = test system: Aspergillus fumigatus; test: Antifungal activity against Aspergillus fumigatus NRRL 6113 assessed as fungal growth inhibition by double dilution method; assay type: functional
[9] = test system: Candida albicans; test: Antifungal activity against Candida albicans ATCC 10231 assessed as fungal growth inhibition by double dilution method; assay type: functional; procedure, shortened: as §1
[10] = test system: Aspergillus fumigatus; test: Antifungal activity against Aspergillus fumigatus NRRL 163 assessed as fungal growth inhibition by double dilution method; assay type: functional
[11] = Cytotoxicity against human HepG2 cells assessed as cell survival at 31.3 microg/ml relative to control; assay type: toxicity, cell-based; settings: at 31.3 µg/mL, read-out: Activity; procedure, shortened: as §2
[12] = test system: Candida albicans; test: Antifungal activity against itraconazole/fluconazole resistant Candida albicans ATCC 90819 assessed as fungal growth inhibition by double dilution method; assay type: functional; procedure, shortened: as §3
[13] = test system: Aspergillus fumigatus; test: Antifungal activity against Aspergillus fumigatus NRRL 5109 assessed as fungal growth inhibition by double dilution method; assay type: functional
[14] = test system: Aspergillus flavus; test: Antifungal activity against Aspergillus flavus ATCC MYA-3631 assessed as fungal growth inhibition by double dilution method; assay type: functional
[15] = test system: Nakaseomyces glabratus; test: Antifungal activity against Candida glabrata ATCC 2001 assessed as fungal growth inhibition by double dilution method; assay type: functional; procedure, shortened: as §1
[16] = test system: Candida albicans; test: Antifungal activity against itraconazole/fluconazole susceptible Candida albicans ATCC MYA-2310 assessed as fungal growth inhibition by double dilution method; assay type: functional; procedure, shortened: as §3
[17] = test system: Candida albicans; test: Antifungal activity against itraconazole/fluconazole susceptible Candida albicans ATCC MYA-2876 assessed as fungal growth inhibition by double dilution method; assay type: functional; procedure, shortened: as §3
[18] = test system: Candida albicans; test: Antifungal activity against itraconazole/fluconazole resistant Candida albicans ATCC MYA-1237 assessed as fungal growth inhibition by double dilution method; assay type: functional; procedure, shortened: as §3
[19] = test system: [Candida] auris; test: Antifungal activity against Candida auris AR Bank # 0390 assessed as fungal growth inhibition by double dilution method; assay type: functional; settings: Candidozyma auris; procedure, shortened: as §1
[20] = test system: Candida albicans; test: Antifungal activity against itraconazole/fluconazole resistant Candida albicans ATCC MYA-1003 assessed as fungal growth inhibition by double dilution method; assay type: functional; procedure, shortened: as §3
[21] = test system: Nakaseomyces glabratus; test: Antifungal activity against Candida glabrata ATCC 22019 assessed as fungal growth inhibition by double dilution method; assay type: functional; procedure, shortened: as §1
[22] = test system: J774.A1; test: Cytotoxicity against J774A.1 cells assessed as reduction in cell viability at 31.3 microg/ml; assay type: toxicity, cell-based; settings: mouse, dose 31.3 µg/ml; procedure, shortened: as §2
[23] = test system: [Candida] auris; test: Antifungal activity against Candida auris AR Bank # 381 assessed as fungal growth inhibition by double dilution method; assay type: functional; settings: Candidozyma auris; procedure, shortened: as §1
[24] = test system: Saccharomyces cerevisiae; test: Antifungal activity against Saccharomyces cerevisiae AR Bank # 399 assessed as fungal growth inhibition by double dilution method; assay type: functional; procedure, shortened: as §1
[25] = test system: [Candida] auris; test: Antifungal activity against Candida auris AR Bank # 382 assessed as fungal growth inhibition by double dilution method; assay type: functional; settings: Candidozyma auris; procedure, shortened: as §1
[26] = test system: Candida duobushaemulonii; test: Antifungal activity against Candida duobushaemulonii AR Bank # 391 assessed as fungal growth inhibition by double dilution method; assay type: functional; settings: Candidozyma duobushaemuli; procedure, shortened: as §1
[27] = test system: Candida duobushaemulonii; test: Antifungal activity against Candida duobushaemulonii AR Bank # 394 assessed as fungal growth inhibition by double dilution method; assay type: functional; settings: Candidozyma duobushaemuli; procedure, shortened: as §1
[28] = test system: [Candida] auris; test: Antifungal activity against Candida auris AR Bank # 388 assessed as fungal growth inhibition by double dilution method; assay type: functional; settings: Candidozyma auris; procedure, shortened: as §1
[29] = test system: [Candida] auris; test: Antifungal activity against Candida auris AR Bank # 390 assessed as fungal growth inhibition by double dilution method; assay type: functional; settings: Candidozyma auris; procedure, shortened: as §1
[30] = test system: Saccharomyces cerevisiae; test: Antifungal activity against Saccharomyces cerevisiae AR Bank # 400 assessed as fungal growth inhibition by double dilution method; assay type: functional; procedure, shortened: as §1
[31] = test system: [Candida] auris; test: Antifungal activity against Candida auris AR Bank # 385 assessed as fungal growth inhibition by double dilution method; assay type: functional; settings: Candidozyma auris; procedure, shortened: as §1
[32] = test system: [Candida] auris; test: Antifungal activity against Candida auris AR Bank # 389 assessed as fungal growth inhibition by double dilution method; assay type: functional; settings: Candidozyma auris; procedure, shortened: as §1
[33] = test system: [Candida] haemuloni; test: Antifungal activity against Candida haemulonii AR Bank # 393 assessed as fungal growth inhibition by double dilution method; assay type: functional; settings: Candidozyma haemuli; procedure, shortened: as §1
[34] = test system: Candida duobushaemulonii; test: Antifungal activity against Candida duobushaemulonii AR Bank # 392 assessed as fungal growth inhibition by double dilution method; assay type: functional; settings: Candidozyma duobushaemuli; procedure, shortened: as §1
[35] = test system: Pichia kudriavzevii; test: Antifungal activity against Pichia kudriavzevii AR Bank # 397 assessed as fungal growth inhibition by double dilution method; assay type: functional; procedure, shortened: as §1
[36] = test system: Candida albicans; test: Antibiofilm activity against Candida albicans ATCC 10231 assessed as reduction in biofilm production at 1.96 to 3.9 microg/ml by biofilm formation assay; assay type: functional, organism-based; settings: dose 1.96-3.9 µg/ml
[37] = test system: [Candida] haemuloni; test: Antifungal activity against Candida haemulonii AR Bank # 395 assessed as fungal growth inhibition by double dilution method; assay type: functional; settings: Candidozyma haemuli; procedure, shortened: as §1
[38] = test system: Clavispora lusitaniae; test: Antifungal activity against Clavispora lusitaniae AR Bank # 398 assessed as fungal growth inhibition by double dilution method; assay type: functional; procedure, shortened: as §1
[39] = test system: [Candida] auris; test: Antifungal activity against Candida auris AR Bank # 387 assessed as fungal growth inhibition by double dilution method; assay type: functional; settings: Candidozyma auris; procedure, shortened: as §1
[40] = test system: [Candida] auris; test: Antifungal activity against Candida auris AR Bank # 386 assessed as fungal growth inhibition by double dilution method; assay type: functional; settings: Candidozyma auris; procedure, shortened: as §1
[41] = test system: [Candida] auris; test: Antifungal activity against Candida auris AR Bank # 383 assessed as fungal growth inhibition by double dilution method; assay type: functional; settings: Candidozyma auris; procedure, shortened: as §1
[42] = test system: [Candida] auris; test: Antifungal activity against Candida auris AR Bank # 384 assessed as fungal growth inhibition by double dilution method; assay type: functional; settings: Candidozyma auris; procedure, shortened: as §1
[43] = test system: HepG2; test: Cytotoxicity against human HepG2 cells assessed as reduction in cell viability upto 31.3 microg/ml; assay type: toxicity, cell-based; settings: dose < 31.3 µg/ml; procedure, shortened: as §2
[44] = test system: Kodamaea ohmeri; test: Antifungal activity against Kodamaea ohmeri AR Bank # 396 assessed as fungal growth inhibition by double dilution method; assay type: functional; procedure, shortened: as §1

O=C(NNc1cccc(F)c1)c1cnccn1
MIC [1]: 0.98 µg/mL (≈ 4.22 µM)
MIC [2]: 0.12 µg/mL (≈ 0.517 µM)
MIC [3]: 0.98 µg/mL (≈ 4.22 µM)
MIC [4]: 0.98 µg/mL (≈ 4.22 µM)
Activity [5]: Non-Toxic
MIC [6]: 1.95 µg/mL (≈ 8.4 µM)
MIC [7]: 0.49 µg/mL (≈ 2.11 µM)
MIC [8]: > 31.3 µg/mL
MIC [9]: 0.24 µg/mL (≈ 1.03 µM)
MIC [10]: > 31.3 µg/mL
viability at 31.3 microg/ml [11]: 94%
MIC [12]: 0.98 µg/mL (≈ 4.22 µM)
MIC [13]: > 31.3 µg/mL
MIC [14]: 15.6 µg/mL (≈ 67.2 µM)
MIC [15]: 7.8 µg/mL (≈ 33.6 µM)
MIC [16]: 7.8 µg/mL (≈ 33.6 µM)
MIC [17]: 3.9 µg/mL (≈ 16.8 µM)
MIC [18]: 0.98 µg/mL (≈ 4.22 µM)
MIC [19]: 0.98 µg/mL (≈ 4.22 µM)
MIC [20]: 0.98 µg/mL (≈ 4.22 µM)
MIC [21]: 3.9 µg/mL (≈ 16.8 µM)
Activity [22]: Non-Toxic

O=C(NNc1ccc(F)cc1F)c1ccccn1
MIC [1]: 0.49 µg/mL (≈ 1.97 µM)
MIC [2]: 0.24 µg/mL (≈ 0.963 µM)
MIC [3]: 0.98 µg/mL (≈ 3.93 µM)
MIC [4]: 0.49 µg/mL (≈ 1.97 µM)
Activity [5]: Non-Toxic
MIC [23]: 0.49 µg/mL (≈ 1.97 µM)
MIC [24]: 0.49 µg/mL (≈ 1.97 µM)
MIC [25]: 0.49 µg/mL (≈ 1.97 µM)
MIC [26]: 0.12 µg/mL (≈ 0.482 µM)
MIC [6]: 1.95 µg/mL (≈ 7.82 µM)
MIC [27]: 3.9 µg/mL (≈ 15.6 µM)
MIC [7]: 0.49 µg/mL (≈ 1.97 µM)
MIC [28]: 0.12 µg/mL (≈ 0.482 µM)
MIC [29]: 0.12 µg/mL (≈ 0.482 µM)
MIC [30]: 0.49 µg/mL (≈ 1.97 µM)
MIC [8]: 31.3 µg/mL (≈ 126 µM)
MIC [31]: 0.49 µg/mL (≈ 1.97 µM)
MIC [9]: 0.12 µg/mL (≈ 0.482 µM)
MIC [32]: 0.24 µg/mL (≈ 0.963 µM)
MIC [33]: 0.49 µg/mL (≈ 1.97 µM)
MIC [10]: > 31.3 µg/mL
MIC [12]: 0.98 µg/mL (≈ 3.93 µM)
MIC [34]: 0.49 µg/mL (≈ 1.97 µM)
MIC [35]: ≤ 0.06 µg/mL
MIC [13]: 15.6 µg/mL (≈ 62.6 µM)
MIC [14]: 15.6 µg/mL (≈ 62.6 µM)
MIC [15]: 0.98 µg/mL (≈ 3.93 µM)
MIC [16]: 31.3 µg/mL (≈ 126 µM)
Activity [36]: inactive
MIC [17]: 0.98 µg/mL (≈ 3.93 µM)
MIC [37]: 0.24 µg/mL (≈ 0.963 µM)
MIC [18]: 0.49 µg/mL (≈ 1.97 µM)
MIC [38]: 1.95 µg/mL (≈ 7.82 µM)
MIC [39]: 0.12 µg/mL (≈ 0.482 µM)
MIC [19]: 0.12 µg/mL (≈ 0.482 µM)
MIC [40]: 0.49 µg/mL (≈ 1.97 µM)
MIC [41]: 0.49 µg/mL (≈ 1.97 µM)
MIC [42]: 0.49 µg/mL (≈ 1.97 µM)
MIC [20]: 0.49 µg/mL (≈ 1.97 µM)
Activity [43]: Non-Toxic
MIC [21]: 1.95 µg/mL (≈ 7.82 µM)
Activity [22]: Non-Toxic
MIC [44]: 0.98 µg/mL (≈ 3.93 µM)
